Test results: ChEMBL document CHEMBL1128520, “Synthesis of (dialkylamino)alkyl-disubstituted pyrimido[5,6,1- de]acridines, a novel group of anticancer agents active on a multidrug resistant cell line” (J Med Chem, 1995)

Columns and labels:
[1] = system: L1210; experiment: The compound was tested in vitro for cytotoxic activity against L1210 Murine leukemia cell line; format: functional, cell-based; conditions: Mus musculus
In short: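 Murine L1210 leukemia cells grown in suspension in RPMI 1640 with 5% fetal calf serum and penicillin/streptomycin, 37 °C, 5% CO2, passaged every 2–3 days. Log-phase cells seeded at 0.05×10^6 cells/mL. Exposure 48 h. Growth read by cellular protein content. EC50 is the concentration giving 50% growth inhibition. At least five runs, mean ± SEM.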

[2] = system: Mus musculus; experiment: The compound was tested for anti tumor activity against P388 Murine Leukemia (%T/C = ratio of survival time of the treated to the control mice) at 0.19 mg/kg; format: functional
In short: (§1)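 P388 leukemia cells, 10^6 per mouse, given ip on day 0 to (BALB/c × DBA/2) F1 hybrid mice; line kept by ip passage in DBA/2 mice. Groups of 6 treated and 12 control mice. %T/C = mean survival time of treated / control × 100; ≥125 taken as significant.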

[3] = system: Mus musculus; experiment: The compound was tested for anti tumor activity against P388 Murine Leukemia (%T/C = ratio of survival time of the treated to the control mice) at 0.39 mg/kg; format: functional; in short: as §1
[4] = system: Mus musculus; experiment: The compound was tested for anti tumor activity against P388 Murine Leukemia (%T/C = ratio of survival time of the treated to the control mice) at 0.78 mg/kg; format: functional; in short: as §1
[5] = system: Mus musculus; experiment: The compound was tested for anti tumor activity against P388 Murine Leukemia (%T/C = ratio of survival time of the treated to the control mice) at 1.56 mg/kg; format: functional; in short: as §1
[6] = system: Mus musculus; experiment: The compound was tested for anti tumor activity against P388 Murine Leukemia (%T/C = ratio of survival time of the treated to the control mice) at 3.12 mg/kg; format: functional; in short: as §1
[7] = species: Mus musculus; experiment: The compound was tested for toxicity (number of toxic deaths/total number of mice 7 days after the day 5 injection); 0/6; format: organism-based; conditions: in vivo, 168 h
[8] = species: Mus musculus; experiment: The compound was tested for toxicity (number of toxic deaths/total number of mice 7 days after the day 5 injection); 1/6; format: organism-based; conditions: in vivo, 168 h
[9] = species: Mus musculus; experiment: The compound was tested for toxicity (number of toxic deaths/total number of mice 7 days after the day 5 injection); 6/6; format: organism-based; conditions: in vivo, 168 h
[10] = system: LoVo; experiment: The compound was tested in vitro for cytotoxic activity against Doxorubicin resistant LoVo/Dx human colon adenocarcinoma cell line; format: functional, cell-based
In short: (§2)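 LoVo and doxorubicin-resistant LoVo/Dx monolayers grown in Ham's F-12 with 10% fetal calf serum, penicillin/streptomycin, L-glutamine and MEM vitamins, 37 °C, 5% CO2. Log-phase cells seeded at 0.02×10^6 cells/mL. Exposure 72 h. Growth measured by cellular protein content. EC50 is the concentration giving 50% growth inhibition. At least five runs, mean ± SEM.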

[11] = system: LoVo; experiment: The compound was tested in vitro for cytotoxic activity against sensitive LoVo human colon adenocarcinoma cell line; format: functional, cell-based; in short: as §2
[12] = Resistance Index is the ratio of EC50 of LoVo/Dx cell line and EC50 of LoVo cell line; format: functional

## CN(C)CCNc1ccc2c(=O)n(CCN(C)C)c(=O)n3c4ccccc4c(=O)c1c23.Cl
[1]
  EC50: 2.2 nM
[2]
  T/C: 166%
[3]
  T/C: 222%
[4]
  T/C: 222%
[5]
  T/C: 100%
[6]
  T/C: 70%
[7]
  Toxicity: 0
[8]
  Toxicity: 1
[9]
  Toxicity: 6

## CN(C)CCCNc1ccc2c(=O)n(CCN(C)C)c(=O)n3c4ccccc4c(=O)c1c23.Cl
[10]
  EC50: 160 nM
[1]
  EC50: 63 nM
[11]
  EC50: 190 nM
[12]
  Resistance index: 0.8

## Cl.O=C1c2ccccc2C(=O)c2c(NCCNCCO)ccc(NCCNCCO)c21
[10]
  EC50: 36800 nM
[1]
  EC50: 350 nM
[11]
  EC50: 640 nM
[12]
  Resistance index: 57.5

## CN(C)CCn1c(=O)c2ccc(Cl)c3c(=O)c4ccccc4n(c1=O)c23.Cl
[10]
  EC50: 1400 nM
[1]
  EC50: 500 nM
[11]
  EC50: 1200 nM
[12]
  Resistance index: 1.2

## CCN(CC)CCNc1ccc2c(=O)n(CCN(C)C)c(=O)n3c4ccccc4c(=O)c1c23.Cl
[10]
  EC50: 100 nM
[1]
  EC50: 52 nM
[11]
  EC50: 52 nM
[12]
  Resistance index: 1.9

## CN(C)CCn1c(=O)c2ccc(NCCN3CCNCC3)c3c(=O)c4ccccc4n(c1=O)c23.Cl
[10]
  EC50: 1000 nM
[1]
  EC50: 210 nM
[11]
  EC50: 850 nM
[12]
  Resistance index: 1.2

## CN(C)CCn1c(=O)c2ccc(NCCNCCO)c3c(=O)c4ccccc4n(c1=O)c23.Cl
[10]
  EC50: 230 nM
[1]
  EC50: 4.5 nM
[11]
  EC50: 30 nM
[2]
  T/C: 189%
[3]
  T/C: 244%
[4]
  T/C: 233%
[5]
  T/C: 167%
[6]
  T/C: 70%
[7]
  Toxicity: 0
[12]
  Resistance index: 7.7
[9]
  Toxicity: 6
